This note sets out measurements from ChEMBL document CHEMBL3352233, “N-[6-(4-butanoyl-5-methyl-1H-pyrazol-1-yl)pyridazin-3-yl]-5-chloro-1-[2-(4-methylpiperazin-1-yl)-2-oxoethyl]-1H-indole-3-carboxamide (SAR216471), a novel intravenous and oral, reversible, and directly acting P2Y12 antagonist” (J Med Chem, 2014).

Data set [1] concerns the target P2Y purinoceptor 12 (Homo sapiens, UniProt Q9H244). Description: Displacement of [33P]2MeS-ADP from P2Y12 receptor (unknown origin) transfected in CHO cells after 30 mins by scintillation counting analysis. It counts as cell-based. In a few lines: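 P2Y12-expressing CHO cells (35 × 10³/sample) in PBS with 1 mM EDTA and 0.2% BSA are exposed to compound for 30 min. [³³P]2-MeS-ADP (0.16 nM) is then added for 15 min at 20 °C, in triplicate. Filtration separates free from bound ligand, followed by scintillation counting. Nonspecific binding uses 1 mM unlabeled ADP. IC50 comes from a four-parameter logistic fit with asymptotes fixed at 0 and 100. n = 2.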

Data set [2] is described as follows: Metabolic stability in human liver microsomes assessed as compound metabolism after 20 mins incubation in presence of 1 mM NADPH. It counts as ADME. The note with it: liver microsomes, read-out: Drug metabolism. In a few lines: (§1)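 Hepatic microsomal fractions are incubated with compound for 20 min with 1 mM NADPH. Result is reported as % metabolized, i.e. 100 minus % unchanged compound.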

Data set [3] is described as follows: Metabolic stability in rat liver microsomes assessed as compound metabolism after 20 mins incubation in presence of 1 mM NADPH. It counts as ADME. The following applies: liver microsomes, read-out: Drug metabolism. In a few lines: as §1
(In general: Liver microsomes are vesicles of endoplasmic reticulum, rich in cytochrome P450 enzymes.)

The nature of data set [4]: Permeability across human Caco2 cells. It counts as ADME, cell-based. The note with it: Caco-2, read-out: permeability. In a few lines: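 Permeation is measured across a Caco2 cell monolayer and reported in 10⁻⁷ cm·s⁻¹.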
For orientation: Caco-2 monolayers are a common model of the intestinal barrier.

The test system of data set [5] is Rattus norvegicus. Description: Ex vivo inhibition of platelet aggregation in Sprague-Dawley rat at 10 mg/kg, po after 2 hrs. In kind it is functional. The note with it: for inhibition in vivo at 10 mg/kg: Rattus norvegicus, Sprague-Dawley, po, 2 h. In a few lines: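 Male Sprague−Dawley rats (250−300 g), 6 per batch, are dosed by stomach tube at 10 mL/kg of a 1 mg/mL solution in 5% glucose water containing 5% Cremophor and 3% glycofurol. At 2 h, aortic blood is drawn into 3.8% citrate (1:9) under pentobarbital. PRP is prepared at 300g for 5 min. ADP aggregation is read as the 6-min absorbance AUC and expressed as % inhibition.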

In data set [6] the test system is Salmonella typhimurium. The data set can be described thus: Mutagenicity in Salmonella typhimurium by Ames II test in absence of liver S9 fraction. In kind it is toxicity, organism-based. The following applies: salmonella enterica subsp. enterica serovar typhimurium.
Data set [7] has as its system Salmonella typhimurium. The data set can be described thus: Mutagenicity in Salmonella typhimurium by Ames II test in presence of liver S9 fraction. In kind it is toxicity, organism-based. The note with it: salmonella enterica subsp. enterica serovar typhimurium.

The source made the active and inactive calls. The rule behind the calls is not given here.

P2Y purinoceptor 12, sequence (Q9H244 whole entry): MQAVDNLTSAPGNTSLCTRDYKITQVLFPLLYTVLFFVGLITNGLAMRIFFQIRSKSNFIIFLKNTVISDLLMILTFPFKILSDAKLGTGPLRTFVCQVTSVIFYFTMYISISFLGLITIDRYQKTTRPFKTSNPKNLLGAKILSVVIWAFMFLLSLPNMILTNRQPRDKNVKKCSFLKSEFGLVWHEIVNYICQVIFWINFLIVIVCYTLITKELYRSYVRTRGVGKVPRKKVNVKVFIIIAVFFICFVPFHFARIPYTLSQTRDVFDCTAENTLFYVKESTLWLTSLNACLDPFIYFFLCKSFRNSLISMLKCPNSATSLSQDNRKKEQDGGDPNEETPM

As to `CC(=O)c1cnn(-c2ccc(NC(=O)c3cn(CC(=O)N4CCN(C)CC4)c4ccc(Cl)cc34)cc2)c1C`, the IC50 (commonly the concentration at which inhibition is half-maximal) in data set [1] worked out at 0.143 µM. Besides, the figures for the metabolised at 20 min in data set [2] and in data set [3] were 40% and 47%, respectively.

`CCCC(=O)c1cnn(-c2ccc(NC(=O)c3cn(CC(=O)N4CCN(CC(F)F)CC4)c4ccc(C)cc34)cc2)c1C` had an IC50 in data set [1] of 0.019 µM. Moreover, the values for the metabolised at 20 min in data set [2] and in data set [3] were 64% and 27%, respectively. For the same compound, the Papp in data set [4] is 93 nm/s.

Compound `CCCC(=O)c1cnn(-c2ccc(NC(=O)c3cn(CC(=O)O)c4cc(C)c(C)cc34)cc2)c1C` came in with a half-inhibitory concentration (IC50) in data set [1] of 0.0051 µM. The metabolised at 20 min in data set [2] came to 4%; in data set [3], 2%.

Compound `CCCC(=O)c1cnn(-c2ccc(NC(=O)c3cn(CC(=O)N4CCN(C)CC4)c4ccc(OC)cc34)cc2)c1C` showed an IC50 in data set [1] of 0.022 µM. For the same compound, the figures for the metabolised at 20 min in data set [2] and in data set [3] were 68% and 63%, respectively.

Regarding `CCCC(=O)c1cnn(-c2ccc(NC(=O)c3cn(CC(=O)N4CCN(C)CC4)c4cc(C)c(C)cc34)cc2)c1C.Cl`, in data set [5], the inhibition in vivo (in general, the change of the read-out against control, counted positive when it falls) at 10 mg/kg was 37%. The compound further registered an IC50 in data set [1] of 0.039 µM. Also, the metabolised at 20 min in data set [2] worked out at 50%; in data set [3], 52%. In addition, the Papp in data set [4] was 59 nm/s.

`Cc1c(C(=O)CCC(F)(F)F)cnn1-c1ccc(NC(=O)c2cn(CC(=O)N3CCN(C)CC3)c3ccc(Cl)cc23)cc1` yielded a half-maximal inhibitory concentration (IC50) in data set [1] of 0.574 µM. Moreover, the values for the metabolised at 20 min in data set [2] and in data set [3] were 6% and 3%, respectively.

`CCC(=O)c1cnn(-c2ccc(NC(=O)c3cn(CC(=O)N4CCN(C)CC4)c4ccc(Cl)cc34)cc2)c1C` had an IC50 in data set [1] of 0.336 µM. Moreover, the metabolised at 20 min stood at 32% in data set [2] and 25% in data set [3].

Consider `CCCC(=O)c1cnn(-c2ccc(NC(=O)c3cn(CC(=O)N4CCN(Cc5ccc(F)cc5)CC4)c4ccc(C)cc34)cc2)c1C`, for which the concentration for half-maximal inhibition (IC50) in data set [1] is 0.012 µM. Further, the metabolised at 20 min in data set [2] was found to be 63%; in data set [3], 27%. For the same compound, in data set [4], the Papp was determined as 17 nm/s.

In data set [5], `CCCC(=O)c1cnn(-c2ccc(NC(=O)c3cn(CC(=O)N4CCN(C)CC4)c4ccc(C(F)(F)F)cc34)cc2)c1C` showed an inhibition in vivo at 10 mg/kg of 26%. Further, the concentration for half-maximal inhibition (IC50) in data set [1] was determined as 0.05 µM. Also, the values for the metabolised at 20 min in data set [2] and in data set [3] were 15% and 14%, respectively. Besides, in data set [4], the Papp worked out at 9 nm/s.

In turn, `CCCC(=O)c1cnn(-c2ccc(NC(=O)c3cn(CC(=O)N4CCN(C)CC4)c4cc(C)c(Cl)cc34)cc2)c1C` returned an inhibition in vivo at 10 mg/kg in data set [5] of 31%. In addition, in data set [1], the IC50 was 0.034 µM. In addition, the results for the metabolised at 20 min in data set [2] and in data set [3] were 36% and 23%, respectively. The Papp in data set [4] is 36 nm/s.

In the case of `CCCC(=O)c1cnn(-c2ccc(NC(=O)c3cn(CC(=O)N4CCN(C)C(C)C4)c4ccc(C)cc34)cc2)c1C` (centres undefined), the IC50 in data set [1] stood at 0.027 µM. In addition, the metabolised at 20 min in data set [2] turned out to be 65%; in data set [3], 45%. The Papp in data set [4] is 55 nm/s.

Consider `CCCC(=O)c1cnn(-c2ccc(N)c(C(=O)O)c2)c1C`, for which the Activity result in data set [6] and in data set [7] was “Non-toxic” throughout.

In the case of `CCCC(=O)c1cnn(-c2ccc(NC(=O)c3cn(CC(=O)N4CCN(CCF)CC4)c4ccc(C)cc34)cc2)c1C`, in data set [1], the IC50 worked out at 0.019 µM. In addition, the metabolised at 20 min in data set [2] came to 62%; in data set [3] it was 36%. Moreover, the Papp in data set [4] came to 82 nm/s.

For the compound `CCCC(=O)c1cnn([C@H]2CC[C@H](N)CC2)c1C`, the Activity result in data set [6] was “Non-toxic”.

For the compound `CCCC(=O)c1cnn(-c2ccc(NC(=O)c3cn(CC(=O)O)c4ccc(C)cc34)cc2)c1C`, in data set [1], the IC50 stood at 0.0009 µM. Further, the metabolised at 20 min amounted to 5% in data set [2] and 1% in data set [3].

For the compound `CCCC(=O)c1cnn(C2CCN(N)CC2)c1C`, the Activity entry in data set [6] and in data set [7] was “Non-toxic” each time.

As for `CCCC(=O)c1cnn(-c2ccc(NC(=O)c3cn(CC(=O)N4CCN(CCO)CC4)c4ccc(Cl)cc34)cc2)c1C`, the inhibition in vivo at 10 mg/kg in data set [5] was 22%. Also, the concentration for half-maximal inhibition (IC50) in data set [1] is 0.011 µM. In addition, the metabolised at 20 min stood at 14% in data set [2] and 6% in data set [3].

Turning to `CCCC(=O)c1cnn(-c2ccc(NC(=O)c3cn(CC(=O)N4CCN(C)CC4)c4cc(F)c(Cl)cc34)cc2)c1C`, in data set [5], the inhibition result is “inactive”. The IC50 in data set [1] amounted to 0.048 µM. The metabolised at 20 min in data set [2] came out at 31%; in data set [3], 21%. In addition, in data set [4], the Papp stood at 11 nm/s.

Turning to `CCCC(=O)c1cnn(-c2ccc(N)cc2)c1C`, the Activity entry in data set [6] was “Non-toxic”; in data set [7], “Toxic”.

As to `CCCC(=O)c1cnn(-c2ccc(NC(=O)c3cn(CC(=O)N4CCN(C)CC4)c4cc(C)c(Br)cc34)cc2)c1C`, the inhibition in vivo at 10 mg/kg in data set [5] stood at 21%. The IC50 in data set [1] was determined as 0.048 µM. Besides, the metabolised at 20 min in data set [2] turned out to be 34%; in data set [3] it was 20%. Also, the Papp in data set [4] stood at 28 nm/s.

For the compound `CCCC(=O)c1cnn(-c2ccc(NC(=O)c3cn(CC(=O)N4CCN(CC(=O)N(C)C)CC4)c4ccc(Cl)cc34)cc2)c1C`, the inhibition entry in data set [5] is “inactive”. In data set [1], this compound displayed an IC50 of 0.011 µM. Besides, the metabolised at 20 min in data set [2] was determined as 28%; in data set [3] it was 7%.

The compound `CCCC(=O)c1cnn(-c2ccc(NC(=O)c3cn(CC(=O)N4C[C@@H]5C[C@@H](O)CN5C[C@@H]4C)c4ccc(C)cc34)cc2)c1C` gave an IC50 in data set [1] of 0.015 µM. For the same compound, the values for the metabolised at 20 min in data set [2] and in data set [3] were 61% and 25%, respectively.

In the case of `CCCC(=O)c1cnn(-c2ccc(NC(=O)c3cn(CC(=O)N4CCN(CCO)CC4)c4ccc(C)cc34)cc2)c1C`, the IC50 in data set [1] amounted to 0.041 µM. The metabolised at 20 min turned out to be 16% in data set [2] and 17% in data set [3]. Moreover, in data set [4], the Papp is 2 nm/s.

In the case of `CCCC(=O)c1cnn(-c2ccc(NC(=O)c3cn(CC(=O)N4CCN(C(C)C)CC4)c4ccc(C)cc34)cc2)c1C`, at 10 mg/kg the inhibition in vivo in data set [5] was 15%. In addition, the IC50 in data set [1] amounted to 0.082 µM.

`CCCC(=O)c1cnn(-c2ccc(NC(=O)c3cn(CC(=O)N4CCN(CCOC)CC4)c4ccc(C)cc34)cc2)c1C` yielded an IC50 in data set [1] of 0.02 µM. Further, the figures for the metabolised at 20 min in data set [2] and in data set [3] were 53% and 32%, respectively. Further, in data set [4], the Papp was found to be 74 nm/s.

Consider `CCCC(=O)c1cnn(-c2ccc(NC(=O)c3cn(CC(=O)N4CCN(C)CC4)c4ccc(C#N)cc34)cc2)c1C`, for which the IC50 in data set [1] amounted to 0.076 µM.

With `CCCC(=O)c1cnn(-c2ccc(NC(=O)c3cn(CC(=O)N[C@H]4CCNC4)c4ccc(C)cc34)cc2)c1C`, in data set [1], the IC50 worked out at 0.061 µM.

In turn, `CCCC(=O)c1cnn(-c2ccc(NC(=O)c3cn(CC(=O)N4CCCN(C)CC4)c4ccc(C)cc34)cc2)c1C` registered an IC50 in data set [1] of 0.095 µM.

Take `CCCC(=O)c1cnn(-c2ccc(NC(=O)c3cn(CCC(=O)O)c4ccc(C)cc34)cc2)c1C`: the IC50 in data set [1] stood at 0.007 µM.

Take `CCCC(=O)c1cnn(-c2ccc(NC(=O)c3cn(CC(=O)N4CCN(CC5CC5)CC4)c4ccc(C)cc34)cc2)c1C`: the IC50 in data set [1] is 0.029 µM.

`CCCC(=O)c1cnn(-c2ccc(NC(=O)c3cn(CC(=O)N4CCCCC4CN4CCCC4)c4ccc(C)cc34)cc2)c1C` (centres undefined) gave an IC50 in data set [1] of 0.1 µM.

Turning to `CCCC(=O)c1cnn(-c2ccc(NC(=O)c3cn(CC(=O)N4CCN(C)CC4)c4cc(Cl)c(C)cc34)cc2)c1C`, the IC50 in data set [1] stood at 0.138 µM. The IC50 values of the last two compounds are within 1.5-fold of each other.
